T cell HTS: modulators of CD8 T cell-vesicle binding, primary screen, mouse 2C CD8+ T cells, flow cytometry; 2C CD8+ T cell-vesicle binding; active compounds read low; response (vesicle binding), % at 7 µM; 330,000 tested, 0.068% active;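 active = response, share of CD8 T cells binding vesicles, and their 90th percentile fluorescence all below set limits, cut at about 80% in these data, passing the limit was not always enough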;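 note: values below 100% mean blocked vesicle binding to the CD8+ T cells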
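Read-out – percent CD8+ FL2 mean versus row control · System – murine 2C transgenic CD8+ T lymphocytes · Times – 1.5 h cell–vesicle binding at 37 °C, then 20 min icy labelling · Control set – naked vesicles low, QL9 vesicles with vehicle high · Detection – cytometric PE anti-B7-1 and Alexa647 anti-CD8 signals after 1% paraformaldehyde fixation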
ALR inh: inhibitors of human ALR sulfhydryl oxidase, primary screen, biochemical, H2O2 detection, HRP-luminol luminescence, single point; 290,000 tested, 3.8% active; FAD-linked sulfhydryl oxidase ALR (Homo sapiens), P55789; purified ALR, DTT oxidation; inhibition, % (concentration not given with the values); AID 485317, 2010;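 active = mean replicate inhibition above about 79%, with every replicate also reaching it, limit read from the data; inconclusive = only one of the two criteria met; inactive = mean below limit and not every replicate reaching it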
Target sequence (P55789 whole entry, looked up): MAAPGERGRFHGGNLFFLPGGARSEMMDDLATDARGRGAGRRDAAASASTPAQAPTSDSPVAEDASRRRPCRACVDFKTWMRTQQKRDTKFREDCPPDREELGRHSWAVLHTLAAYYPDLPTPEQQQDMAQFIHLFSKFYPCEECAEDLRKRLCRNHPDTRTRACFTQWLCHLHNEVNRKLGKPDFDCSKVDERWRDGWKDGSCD
Glyco luc inh: increase of ERlucT glycosylation luciferase signal, primary screen, N-linked glycosylation inhibitor project, D54 ERlucT cells, luminescence, set 2; 360,000 tested, 0.23% active; AID 588692, 2011; D54 ERlucT glycosylation luciferase reporter, 24 h; percent of 100 nM tunicamycin response; reporter increase, % at 12.5 µM;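 active = mean luciferase reporter signal, scaled so untreated is 0 and the glycosylation-blocking control 100, at or above a set limit in every replicate; inconclusive = mean reaches the limit but not every replicate does; inactive = mean below the limit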;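 note: luciferase carries N-glycosylation sites so blocking glycosylation raises the light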
Large screens that a line does not name were inactive. This is one part of a sample in which hits are shown more often than they occur.

COc1ccc2[nH]c(=S)[nH]c2c1	ALR inh 98
COc1ccc(C(=O)c2ccc(Cl)c([N+](=O)[O-])c2)cc1	ALR inh 97
CCOc1ccc(N(C)c2ccc(/C=C3/SC(=S)NC3=O)cc2)cc1	none
Cc1ccc2cc3cc(C(=O)NCCN4CCOCC4)oc3nc2c1	none
C/C(=N/NC(=O)c1cccc(C)c1)c1c(O)cc(C)oc1=O	none
CCC(C)NC(=O)c1cn(-c2cccc(OC)c2)c(=O)c2ccccc12 (stereo not given)	none
CC1=CC(=O)C=C(C)C1=NOC(=O)c1cccc([N+](=O)[O-])c1	ALR inh 99.9
c1coc(-c2nc(-c3ccco3)c(-c3ccco3)nc2-c2ccco2)c1	none
Cc1ccc(N=Nc2c(N)[nH]n3c(=O)cc(C)nc23)cc1	ALR inh 97.1
Clc1ccc(-c2nc3c4ccccc4ccn3c2Cc2ccccc2)cc1	none (no result: T cell HTS, ALR inh)
NCCCCCc1nnc(SCc2ccc(Cl)cc2Cl)o1	ALR inh 99
O=C(NCCS(=O)(=O)N1CCN(c2cccc(Cl)c2)CC1)c1ccco1	none
Cn1ncc2c(Nc3ccc(O)cc3)nc(Cl)nc21	ALR inh 90.6
COc1ccc(F)c(CN2CCC(n3nccc3NC(=O)CCCc3ccccc3)CC2)c1	none
Cn1nc(C(=O)Nc2ccccc2N2CCCC2)c2ccccc2c1=O	ALR inh 92
Cc1ccc(CSC2=NCCN2S(=O)(=O)c2ccc(C)cc2)cc1	none (no result: T cell HTS, ALR inh)
COc1ccccc1CCNC(C)CCc1ccc(O)cc1 (stereo not given)	none
CC(=O)c1ccc(-c2ccc(C(=O)NC3CCCCCC3)o2)cc1	ALR inh 98
O=C(C1CC(=O)N(c2ccc3c(c2)OCCO3)C1)N1CCCC(C(F)(F)F)C1 (stereo not given)	none
CCCCCn1c(N2CCCC2)nc2c1c(=O)n(C)c(=O)n2C	ALR inh 98
CCCCOC(=O)Nc1ccc(N(C)C)cc1	ALR inh 99.4
CC(=O)Nc1ccc(C(=O)N/N=C/c2ccccc2OCc2ccccc2)cc1	Glyco luc inh 41
C/C=C(/C(=C/C)c1ccc(O)cc1)c1ccc(O)cc1	none (no result: ALR inh)
Nc1nc(Nc2ccccc2)n[nH]1	ALR inh 98
COC(=O)C1=C(NC(=O)c2ccccc2C)CCS1	none
Cc1ccc(N/N=C/c2c(O)cc(C)oc2=O)cc1	ALR inh 99
CC(NC(=O)C(NS(=O)(=O)c1cccs1)C(C)C)c1ccc(S(N)(=O)=O)cc1 (stereo not given)	none
OC(CNCCc1ccc(C(F)(F)F)cc1)COC(c1ccccc1)c1ccccc1 (stereo not given)	none
Cc1cnc(CN2CCc3c([nH]c4ccccc34)C2C2CCCCC2)[nH]1 (stereo not given)	none
CC(=O)c1ccc(NC(=O)Cn2c3ccccc3c3nc(=O)cc(C)n32)cc1	none
CC(=O)NC(c1cccc(F)c1)c1nc(-c2cc(F)cc(Cl)c2)cs1 (stereo not given)	none (no result: T cell HTS, ALR inh)
O=c1c2sccc2nc(SCc2cc(=O)n3cc(Cl)ccc3n2)n1Cc1ccccn1	ALR inh 88.1
CN(C)c1ccc(CC(=O)N2CCCCC2c2cc(C(=O)Nc3cccc(C#N)c3)no2)cc1 (stereo not given)	none (no result: T cell HTS, ALR inh)
CCC(C)c1ccccc1OCC(=O)NN1C(=O)c2ccccc2C1=O (stereo not given)	none
O=C1OCCC1Sc1nc2cc(Cl)ccc2s1 (stereo not given)	none
Cc1nc(-c2cccs2)sc1C(=O)O	none
CC1C(c2ccccc2)OCCN1C=NC#N (stereo not given)	none (no result: T cell HTS, ALR inh)
O=c1oc2ccccc2c(O)c1Sc1c(O)c2ccccc2oc1=O	none (no result: T cell HTS, ALR inh)
COc1ccccc1-c1nnc(SCC(=O)Nc2ccc(N3CCOCC3)cc2)n1N	none
O=C(NC(=S)N(Cc1ccccc1)Cc1ccccc1)C1CCCCC1	none
Cc1nc2ccc(NC(=O)c3ccco3)cc2nc1C	ALR inh 99
COc1cccc(NC(=O)CN(C)C(=O)CSc2ncnc3sc(C)c(C)c23)c1	none
O=C(COC(=O)c1cc(Cl)ccc1[N+](=O)[O-])NC1CC1	none
CCOc1cc(/C=C(\C#N)C(N)=O)ccc1OS(=O)(=O)c1ccccc1	ALR inh 98
Cc1c2cc(O)c(=O)cc-2oc2cc(O)c(O)cc12	ALR inh 93.2
C/C(=N\NC(=O)c1cccc(N/N=C(\C)c2ccc([N+](=O)[O-])cc2)c1)c1ccc([N+](=O)[O-])cc1	none
COc1ccc(C(=O)CSc2nc(=O)n3ccc(C)cc3n2)cc1	none (no result: T cell HTS, ALR inh)
C/C(=N\OCC(=O)OC(C)C(=O)Nc1ccc(C)c(S(=O)(=O)N2CCOCC2)c1)c1ccc2c(c1)OCO2 (stereo not given)	none (no result: T cell HTS, ALR inh)
COc1ccc(CNC(=O)CSCc2ccccc2Cl)cc1	ALR inh 98
Cc1ccc(S(=O)(=O)Nc2nnc(C3CCCCC3)s2)cc1	none
Nc1nc(Nc2ccccc2)sc1C(=O)c1ccccc1	Glyco luc inh 29
O=C(O)c1cc(S(=O)(=O)N2CC3CC3C2C(=O)O)c(Cl)cc1Cl (stereo not given)	none (no result: Glyco luc inh)
CCOc1ccc(C(C(=O)NCC2CCCO2)N(Cc2cccs2)C(=O)c2snc(C(N)=O)c2N)cc1 (stereo not given)	none
COCCN(C(=O)c1ccc(COc2ccccc2)o1)c1c(N)n(CC(C)C)c(=O)[nH]c1=O	none
CN(CCOc1ccc(Br)cc1)C(=O)CNC(=O)c1ccc2ccccc2c1	none
O=C(C1CCN(S(=O)(=O)c2cccc3cccnc23)CC1)N1CCN(C2CCCC2)CC1	ALR inh 82.2
O=c1c2sccc2[nH]c(=S)n1Cc1ccccc1	none
COc1ccc(Cl)cc1C(=O)NNC(=O)c1csc(N2CCOCC2)n1	none
O=C(NC(=S)Nc1ccccc1N1CCCC1)c1cccc(F)c1	none
COc1ccc(NC(=O)COC(=O)[C@@H](NC(=O)c2c(F)cccc2F)C(C)C)cc1	none
O=C(N/N=C/c1ccc(O)cc1)c1cc(C23CC4CC(CC(C4)C2)C3)[nH]n1	ALR inh 90.8
CC(=NNC(=O)c1ccncc1)c1cccc(Br)c1	none (no result: T cell HTS, ALR inh)
Cc1ccccc1CSCC(=O)Nc1c(C)n(C)n(-c2ccccc2)c1=O	ALR inh 98
CCOC(=O)c1cc2sccc2n1CC(=O)N1c2ccccc2CC1C (stereo not given)	Glyco luc inh 377
CCC(C(=O)NNC(=O)c1cnccn1)c1ccccc1 (stereo not given)	none
COCCn1c(N)c(C#N)c2nc3ccccc3nc21	none
CN1C(=O)/C(=C\C=C2/CCCN2C)N(C)C1=S	none
CN(CCc1ccccc1)C(=O)c1ccc(NC(=O)Cc2ccc(NC(=O)C3CCCN(S(=O)(=O)c4cccc([N+](=O)[O-])c4)C3)cc2)cc1 (stereo not given)	none (no result: T cell HTS, ALR inh)
C=CCc1c(C)nc(SCC(N)=O)[nH]c1=O	none
COc1ccccc1-c1cc(C(F)(F)F)nc(S(=O)(=O)CCCC(=O)NC(C)C)n1	none
CCCCN(CCCNC(=O)C1CCN(S(=O)(=O)N2CCOCC2)CC1)c1ccccc1	ALR inh 99.3
COc1ccc(NC(=O)COC(=O)Cn2nnc3ccccc32)cc1	none
COc1ccc(NC(=O)c2cc3ccccc3cc2OC)cc1	none
COc1ccc(N2CCN(Cc3nc(N)nc(N4CCCc5ccccc54)n3)CC2)cc1	ALR inh 86.8
CCn1c(SCC(=O)Nc2ccccc2OC)nc(O)cc1=O	ALR inh 97.6
CN1CCN(/N=C/c2ccc(Br)cc2)CC1	none
